Data on three molecules can be found in publication PMC5896666 (Drug Design, Development and Therapy, 2018).

Molecules are shown by their SMILES.

The subject of series [1] is EJ cells. As to the kind of experiment: EdU incorporation assay. The class given is cell-based, human. Particulars: 1.0 μM, 24 h, then 50 μM EdU 4 h. The essentials:
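EJ cells at 5×10^3 per well treated 24 h with 1.0 μM test compound, washed, then labelled with 50 μM EdU for 4 h at 37 °C in the dark. Fixed in 4% formaldehyde 15 min at room temperature, permeabilised in 0.5% Triton X-100 20 min. Apollo cocktail 30 min, Hoechst 33342 30 min, fluorescence microscopy. Mean ± SD of triplicates.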

For series [2], the system named is ROS production in EJ cells. The series is described as follows: Intracellular reactive oxygen species detection. The class given is cell-based, human. Particulars: 1.0 μM, 24 h, DCFH-DA, fluorescence microplate reader. The procedure, abridged:
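EJ cells, with or without 2 h pretreatment with 5 mM NAC, were given 1.0 μM test compound for 24 h. After PBS washes, loaded with 10 μM DCFH-DA for 30 min at 37 °C and washed again. Imaged by fluorescence microscopy and quantified on a plate reader (ex 485/em 520 nm). Values given as percent of control.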

Series [3] concerns human immortalized uroepithelium cell line SV-HUC-1. As to the kind of experiment: Cell viability MTT assay. Particulars: SV-HUC-1 normal uroepithelium cells. The class given is cell-based. The essentials: (§1)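 Cells seeded at 5×10^3 per well: EJ in RPMI 1640, SV-HUC-1 in F-12K, both with 10% FBS. Test compound came from 25 mmol/L DMSO stock diluted in serum-free medium or PBS. Series run at graded concentrations for 24 h, or at 1.0 μM over varying times. MTT added for 4 h at 37 °C, formazan dissolved in DMSO, A570 read. Viability relative to untreated (100%); ≥3 repeats.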

In series [4] the test system is caspase-9. As to the kind of experiment: Caspase-9 activity measurement in cell lysates. The class given is cell-based, human. Particulars: EJ cells, 1.0 μM, 24 h, vs control and TAT-treated cells. The essentials: (§2)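 EJ cells treated for 24 h with 1.0 μM test compound. Lysates were mixed with buffer containing pNA substrate added at 2 mM: Ac-DEVD-pNA for caspase-3, Ac-LEHD-pNA for caspase-9. Incubated 4 h at 37 °C in the dark, then absorbance read at 405 nm. Activity given as ratio of treated to untreated control cells.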

Series [5] has as its system EJ cells. The series is described as follows: AO/EB dual staining, morphological assessment of apoptotic cells. The class given is cell-based, human. Particulars: 1.0 μM, 24 h, mean ± SD. The essentials:
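EJ cells (RPMI 1640, 10% FBS, 37 °C, 5% CO2) exposed to 1.0 μM test compound for 24 h, then trypsinised, pelleted and PBS-washed. Stained with 100 μg/mL AO and 100 μg/mL EB for 10 min at 4 °C in the dark. Scored by fluorescence microscopy for nuclear condensation and shrinkage. Apoptotic rate = apoptotic cells/total counted. Mean ± SD of triplicates.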

The subject of series [6] is EJ cells. The series is described as follows: Colony-formation assay. The format is cell-based, human. Particulars: 1.0 μM, 24 h, then 10 days growth. The essentials:
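EJ cells at 1×10^6 per well given 1.0 μM test compound for 24 h. Harvested and replated at 5×10^2 cells per well in fresh 10% FBS medium, then grown 10 days. Colonies fixed, stained with 1% crystal violet in 10% methanol and counted blinded under a microscope. Mean ± SD of triplicates.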

Series [7] relates to caspase-3. The series is described as follows: Caspase-3 activity measurement in cell lysates. The class given is cell-based, human. Particulars: EJ cells, 1.0 μM, 24 h, vs control and TAT-treated cells. The procedure, abridged: as §2
The test system of series [8] is human bladder cancer EJ cell line. The series is described as follows: Cell viability MTT assay. The format is cell-based. The essentials: as §1
On the technique in general: Tetrazolium dyes change colour on reduction, which living cells bring about.

For series [9], the system named is Bax. As to the kind of experiment: Western blotting analysis of Bax. The class given is cell-based, human. Particulars: EJ cells, 1.0 μM, 24 h. The procedure, abridged: (§3)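 EJ cells received 1.0 μM test compound for 24 h, with or without 2 h pretreatment with 5 mM NAC. Lysed in RIPA with protease inhibitor; 30 μg protein (BCA) run on 10–12% SDS-PAGE and moved to PVDF. Blocked 30 min at room temperature in TBS, 0.1% Triton X-100, 5% milk. Primary antibody overnight at 4 °C, HRP secondary 1 h, ECL detection. GAPDH loading control.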
Background: A western blot detects proteins with antibodies after separation by electrophoresis.

Series [10] relates to EJ cells. As to the kind of experiment: Annexin V-FITC/PI staining flow cytometry of apoptosis. The format is cell-based, human. Particulars: for Percentage of apoptotic cells (Annexin V-FITC/PI flow cytometry) / Effect of caspase inhibitors on induced apoptosis: 1.0 μM, 24 h; for Percentage of apoptotic cells (Annexin V-FITC/PI flow cytometry): mean ± SD; for Effect of caspase inhibitors on induced apoptosis: with 20 μM Z-LEHD-FMK or z-DEVD-fmk (Ac-DEVD-CHO). The essentials:
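EJ cells were seeded at 1×10^6 per well, left overnight, then given 1.0 μM test compound for 24 h. Some wells also received 20 μM caspase-3 (Ac-DEVD-CHO) or caspase-9 (Z-LEHD-FMK) inhibitor, or a 2 h pretreatment with 5 mM NAC. Harvested cells were stained with Annexin V-FITC/PI and read by flow cytometry for percent apoptotic cells. Mean ± SD of triplicates.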

Series [11] deals with Bcl-2. The series is described as follows: Western blotting analysis of Bcl-2. The format is cell-based, human. Particulars: EJ cells, 1.0 μM, 24 h. The essentials: as §3
A short description of series [12]: Equilibrium solubility assay. Particulars: shake-flask, distilled water pH 7.0, 37°C, UV spectrophotometry; stayed at this level for 6-24 h. The class given is physicochemical.

For the molecule `CC(C)=CCC[C@]1(C)C=Cc2c(O)c3c(c(CC=C(C)C)c2O1)O[C@]12C(=C[C@@H]4C[C@H]1C(C)(C)O[C@@]2(C/C=C(/C)C(=O)O)C4=O)C3=O` [GA, Gambogic acid], the “Number of EdU+ cells” value in series [1] is “significantly reduced”. The ROS production result in series [2] is recorded as “substantially increased”. In addition, in series [3], the “Effect on cell viability” value is “nearly unaffected”. Moreover, the Caspase-9 activity result in series [4] is “increased”. In addition, the “Percentage of apoptotic cells (AO/EB)” value in series [5] is on record as 19.18%±4.35%. Also, the Colony growth result in [6] is “significantly decreased”. For the same molecule, the Caspase-3 activity entry in series [7] is given as “increased”. In addition, in series [8] (EJ cells, MTT), the “Concentration inducing clear cytotoxic effects” value was 1000 nM. In addition, the IC50 in series [8] (Homo sapiens, EJ, 24 h, read-out: 50% inhibitory concentration (IC50)) was found to be 4.95 µM. The Bax expression level result in [9] is given as “upregulated”. Moreover, in series [10], the “Percentage of apoptotic cells (Annexin V-FITC/PI flow cytometry)” value is recorded as 21.3%±2.27% and the “Effect of caspase inhibitors on induced apoptosis” value was “completely suppressed”. Also, the Bcl-2 protein level result in series [11] is “not affected”.
Turning to `CC(=O)N[C@@H](CS)C(=O)O` [NAC, N-acetyl-L-cysteine], the “Effect on apoptosis, NAC treatment alone” value in series [10] (5 mM NAC in the absence of GA and GA-TAT) is “did not significantly affect apoptosis”.
On to `CC(C)=CCC[C@]1(C)C=Cc2c(O)c3c(c(CC=C(C)C)c2O1)O[C@]12C(=C[C@@H]4C[C@H]1C(C)(C)O[C@@]2(C/C=C(/C)C(=O)N[C@@H](CS)C(=O)N[C@@H](Cc1ccc(O)cc1)C(=O)NCC(=O)N[C@@H](CCCNC(=N)N)C(=O)N[C@@H](CCCCN)C(=O)N[C@@H](CCCCN)C(=O)N[C@@H](CCCNC(=N)N)C(=O)N[C@@H](CCCNC(=N)N)C(=O)N[C@@H](CCC(N)=O)C(=O)N[C@@H](CCCNC(=N)N)C(=O)N[C@@H](CCCNC(=N)N)C(=O)N[C@@H](CCCNC(=N)N)C(=O)O)C4=O)C3=O` [GA-TAT], for which the “Number of EdU+ cells” value in series [1] is “markedly less”. The ROS production result in series [2] was “significantly higher”. For the same molecule, the “Effect on cell viability” value in series [3] is given as “nearly unaffected”. Further, the Caspase-9 activity result in series [4] was “further enhanced”. Further, in [5], the “Percentage of apoptotic cells (AO/EB)” value was 42.15%±5.23%. The Colony growth entry in series [6] is reported as “further reduced”. Also, in series [7], the Caspase-3 activity entry is “further enhanced”. Besides, in series [9], the Bax expression level entry is reported as “upregulated”. Further, in series [10], the “Percentage of apoptotic cells (Annexin V-FITC/PI flow cytometry)” value was 46.4%±4.86% and the “Effect of caspase inhibitors on induced apoptosis” value was “partially inhibited”. Moreover, the “Stirring time at which solubility reached its peak” value in [12] was 4 h. For the same molecule, the Bcl-2 protein level result in series [11] is “downregulated”.
